For data set [1] the following is noted: cited from earlier work.
For data set [2], the target named is recombinant BACE1 (Homo sapiens, UniProt P56817). The data set can be described thus: In vitro BACE1 activity assay. In kind it is biochemical.
In data set [3] the test system is Tg2576 mice. The data set can be described thus: APP processing in brain. In kind it is in vivo, mouse. To be noted: Tg2576, chronic treatment, western blot 6E10, n = 6 per group. The method, boiled down: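 Tg2576 females, 9 months old, given test compound at 200 μg kg−1 i.p. or PBS once daily for 10 weeks; n=6 per group for blots. Brain proteins were fractionated into TBS-soluble, TBS-X and formic acid fractions. Reduced SDS-PAGE and western blot used human APP-specific 6E10. Full-length APP and C99 were quantitated from the TBS-X fraction and sAPP from the TBS-soluble fraction. Mean±s.e.; t-tests.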
A general note: A western blot detects proteins with antibodies after separation by electrophoresis.

Data set [4] relates to 5XFAD mice. The data set can be described thus: Serum Aβ after a single injection. Type of data set: in vivo, mouse. An outline of the steps:
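Female 5XFAD mice got a single i.p. injection of test compound or PBS. Serum was drawn before and after injection. Aβ1–42 was measured by sandwich ELISA: 21F12 capture, biotinylated N-terminal detection, streptavidin-alkaline phosphatase and a fluorescent substrate. Samples were diluted twofold to fivefold. Lowest detection level was 1.6 pg ml−1, from a standard curve.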

The conditions of data set [5]: cited from earlier work. This is another data set of the same source.
For data set [6], the system named is Dutch APP mice. The data set can be described thus: Serum Aβ after a single injection. In kind it is in vivo, mouse. Particulars: single i.p. 200 μg kg^-1.

Bridge positions count the residues as written; N and C are the ends. Ends that are not written are not given here.

Sequence of recombinant BACE1 (P56817 46-501, species assumed): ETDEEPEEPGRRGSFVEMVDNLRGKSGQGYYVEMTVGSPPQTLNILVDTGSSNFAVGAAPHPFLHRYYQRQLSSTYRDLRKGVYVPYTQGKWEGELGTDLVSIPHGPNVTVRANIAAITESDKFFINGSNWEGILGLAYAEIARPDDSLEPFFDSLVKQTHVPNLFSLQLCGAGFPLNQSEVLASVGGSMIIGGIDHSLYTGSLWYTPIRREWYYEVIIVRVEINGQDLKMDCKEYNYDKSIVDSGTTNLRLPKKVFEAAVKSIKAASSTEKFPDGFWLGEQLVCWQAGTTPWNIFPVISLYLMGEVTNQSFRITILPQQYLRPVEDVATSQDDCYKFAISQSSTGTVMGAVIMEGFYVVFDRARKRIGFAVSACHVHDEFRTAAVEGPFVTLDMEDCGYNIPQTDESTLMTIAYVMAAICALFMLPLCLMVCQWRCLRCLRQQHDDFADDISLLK

On to “Pramlintide (KCNTATCATQRLANFLVHSSNNFGPILPPTNVGSNTY-NH2; disulfide 2-7; chains of the INN, looked up)”, for which the “aggregation (in words)” value in data set [1] is on record as “does not form aggregates”. In addition, the “ability to inhibit BACE1 activity (in words)” value in data set [2] (purified BACE1, same assay as amylin) was “little or no ability to inhibit BACE1 activity”. In addition, the “level of APP fragment C99 in brain versus controls (in words)” value in data set [3] is “did not reduce C99 levels”.
With “Amylin (KCNTATCATQRLANFLVHSSNNFGAILSSTNVGSNTY; not fully specified (C-terminus, bridges); cysteine pairing not given here; UniProt P10997 34-70, looked up)”, the “change of serum Aβ after i.c.v. versus i.p. injection (in words)” value in data set [4] (single i.c.v. 200 μg kg^-1 vs single i.p. 200 μg kg^-1, P=0.03) is “much greater surge of Aβ in serum than a peripheral i.p. injection”. For the same substance, the “change of serum Aβ1-42 and Aβ1-40 after one injection (in words)” value in data set [4] (single i.p. 200 μg kg^-1) is given as “increased level of Aβ1–42 but not of Aβ1–40 in serum”. Also, the “dose dependence of serum Aβ1-42 change after challenge (in words)” value in data set [4] (single i.p. challenge, Figure 3e) is reported as “dose dependent”. Besides, the “inhibition of BACE1 activity” value in data set [2] (purified BACE1, dose-dependent, concentration not given) turned out to be 70%. In addition, the “passage of the blood-brain barrier (in words)” value in data set [5] is “passes through the blood–brain barrier (BBB) easily”. Moreover, in data set [3], the “level of APP fragment C99 in brain versus controls (in words)” value is “lower levels of the APP processing fragments C99”. Also, in data set [6], the “change of serum Aβ1-40 and Aβ1-42 after one injection (in words)” value was “provoked a surge of Aβ1–40 but not of Aβ1–42 in the blood”.
